From PubChem BioAssay
Active and inactive are the calls of the source.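 The calls were made as follows, unless noted: active = viability at or below 10% of carrier control in both of two separate runs; inconclusive = viability at or below 10% in only one of the two runs; inactive = the rest.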

Columns and labels:
[1] = reducers of endogenous Her2 protein level, primary screen, SKBR3 breast tumor cells, AlphaScreen, ATP viability (AID 461;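 active = Her2 level under about 52% in both replicate screens, with viability over 70% of control, limit read from the data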;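 as to Her2 level: lower value means less Her2 protein in the cells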;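 as to viability: percent of carrier control wells set as 100% viability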); details: 18-24 h, measured here: SKBR3 viability, ATP luminescence, at 10 µM
[2] = target: Receptor tyrosine-protein kinase erbB-2 (Homo sapiens) (UniProt P04626); assay: as above; details: 18-24 h, at 10 µM, stronger effect = lower value
[3] = SK-BR-3 cell growth inhibitors, pilot screen, 24 h, human (AID 572); details: SK-BR-3 viability, CellTiter-Glo luminescence, at 10 µM, stronger effect = lower value;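 also: compound exposure lasted between 18 and 24 h rather than exactly 24 h; 100% = carrier-treated control wells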
[4] = HUVEC growth inhibition – cell-based, human, primary screen (AID 575;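 active = viability at or below 30% in both replicate assays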;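 also: 100% = median of untreated cell wells with 0.1% DMSO on each plate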); details: HUVEC proliferation, CellTiter-Glo luminescence, 72 h; at 10 µM; stronger effect = lower value
Method in brief: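 Test system – primary HUVEC, no more than 12 passages · Dosing – one dose, 10 µM final, 0.1% DMSO · Times – 72 h treatment at 37 °C · Measured by – ATP-based CellTiter-Glo luminescent read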

[5] = growth inhibitors of H69AR lung tumor, primary screen, human, duplicate replicates (AID 580;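 active = viability at or under a set limit in both replicates, limit being median viability minus 3 SD, cut at about 48% in these data, passing the limit was not always enough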;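 also: 100% = mean luminescence of untreated wells and 0% = no signal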); details: H69AR lung tumor cells viability, ATP luminescence, 72 h; at 10 µM; stronger effect = lower value
[6] = reversal of MRP1-mediated doxorubicin resistance, pilot screen, H69AR cells, doxorubicin co-treatment (AID 601;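 active = viability loss from added drug above about 55%, and viability with drug at most 40%, in both replicates, limit read from the data, passing the limit was not always enough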); details: CellTiter-Glo, 72 h, at 10 µM; for differential viability (reversal): stronger effect = higher value
[7] = 384-well plate pilot, post-Golgi transport modulator project, inhibition of yeast transport mutant growth (AID 636; in the data active = inhibition above about 31%); details: absorbance 615 nm, about 18 h, stronger effect = higher value
[8] = growth suppression of yeast trafficking mutant, preliminary HTS, modulators of trafficking downstream of Golgi apparatus project, 1536-format plate, OD 615 nm (AID 637; in the data active = inhibition above about 30%); details: yeast transport mutant growth, absorbance 615 nm, 18 h; stronger effect = higher value
[9] = H69AR cells + 2 uM doxorubicin, measured here: viability with 2 uM doxorubicin, stronger effect = lower value
[10] = H69AR cells, compound alone cytotoxicity

Chain of Receptor tyrosine-protein kinase erbB-2 (Homo sapiens) (P04626 whole entry, looked up): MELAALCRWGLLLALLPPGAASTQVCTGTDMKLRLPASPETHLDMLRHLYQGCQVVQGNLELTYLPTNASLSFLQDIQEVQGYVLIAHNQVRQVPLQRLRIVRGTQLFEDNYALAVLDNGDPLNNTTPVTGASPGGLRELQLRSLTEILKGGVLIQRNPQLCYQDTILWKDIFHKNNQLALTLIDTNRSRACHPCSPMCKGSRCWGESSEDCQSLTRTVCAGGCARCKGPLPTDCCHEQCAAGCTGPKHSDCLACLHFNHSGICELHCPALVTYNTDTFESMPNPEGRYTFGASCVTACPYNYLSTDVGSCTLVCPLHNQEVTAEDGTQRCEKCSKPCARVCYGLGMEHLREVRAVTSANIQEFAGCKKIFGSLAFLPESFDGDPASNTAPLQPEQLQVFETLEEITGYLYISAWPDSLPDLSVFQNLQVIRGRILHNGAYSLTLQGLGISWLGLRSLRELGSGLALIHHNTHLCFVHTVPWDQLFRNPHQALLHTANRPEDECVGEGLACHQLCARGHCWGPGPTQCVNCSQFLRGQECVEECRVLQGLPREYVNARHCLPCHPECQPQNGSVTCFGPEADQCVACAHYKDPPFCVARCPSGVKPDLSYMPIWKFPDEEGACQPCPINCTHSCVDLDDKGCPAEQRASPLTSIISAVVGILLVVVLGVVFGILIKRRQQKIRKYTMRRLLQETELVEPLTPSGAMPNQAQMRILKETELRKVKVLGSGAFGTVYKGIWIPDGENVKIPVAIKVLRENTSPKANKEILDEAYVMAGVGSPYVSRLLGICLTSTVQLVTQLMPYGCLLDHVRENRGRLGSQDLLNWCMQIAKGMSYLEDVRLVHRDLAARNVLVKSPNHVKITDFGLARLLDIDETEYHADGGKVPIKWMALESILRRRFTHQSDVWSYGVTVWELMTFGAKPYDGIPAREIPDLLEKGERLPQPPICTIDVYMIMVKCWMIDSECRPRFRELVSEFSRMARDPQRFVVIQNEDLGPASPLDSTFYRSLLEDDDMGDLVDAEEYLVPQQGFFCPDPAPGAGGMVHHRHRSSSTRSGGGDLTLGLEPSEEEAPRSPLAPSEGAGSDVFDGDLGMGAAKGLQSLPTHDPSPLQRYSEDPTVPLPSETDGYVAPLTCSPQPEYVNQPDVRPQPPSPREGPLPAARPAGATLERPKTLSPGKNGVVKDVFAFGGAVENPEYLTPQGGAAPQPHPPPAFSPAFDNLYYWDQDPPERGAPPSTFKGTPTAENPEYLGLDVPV

Row | Structure (SMILES) | viability [1] [%] | Her2 level [2] | viability [3] | viability [4] | viability [5] | differential viability (reversal) ([6]; H69AR cells + 2 uM doxorubicin) | viability [6, 9] [%] | viability [6, 10] [%] | inhibition [7] | inhibition [8]
1 | OC1C[N+]2(CCCCC2)C1 | 98 | 82% (inactive) | 98% (inactive) | 99.6% (inactive) | 109% (inactive) | 13% (inactive) | 95.6 | 109 | -4.8% (inactive) | -3.23% (inactive)
2 | C=CCNS(=O)(=O)c1ccc2nsnc2c1 | 102 | 109% (inactive) | 102% (inactive) | 87.8% (inactive) | 100% (inactive) | -1.67% (inactive) | 102 | 100 | 0.27% (inactive) | -2.1% (inactive)
3 | CC(=O)c1cccc(-n2nnnc2SCC(=O)N2CCCC2)c1 | 93.5 | 88% (inactive) | 93.5% (inactive) | 83.1% (inactive) | 87.9% (inactive) | -2.82% (inactive) | 90.7 | 87.9 | -3.55% (inactive) | -7.5% (inactive)
4 | COc1ccc(C(C)=O)c(OC(=O)c2ccc(OC)c(OC)c2)c1 | 104 | 88.5% (inactive) | 104% (inactive) | 92.8% (inactive) | 98.6% (inactive) | 1.11% (inactive) | 97.5 | 98.6 | -6.4% (inactive) | -3.33% (inactive)
5 | CCOC(=O)c1c(C)c(C(=O)NCCN2CCOCC2)c(C)n1C | 89.5 | 91% (inactive) | 89.5% (inactive) | 107% (inactive) | 86.7% (inactive) | -3.83% (inactive) | 90.5 | 86.7 | -10.7% (inactive) | 1.11% (inactive)
6 | Cc1cc(C)n2cc(CSCc3ccco3)nc2n1 | 97 | 83% (inactive) | 97% (inactive) | 113% (inactive) | 95.2% (inactive) | 8.73% (inactive) | 86.4 | 95.2 | -7.16% (inactive) | 0.83% (inactive)
7 | CC1=C(C(=O)NC2CCC(C)CC2)C2(CCC(C)CC2)OC1=O (stereo not given) | 112 | 84% (inactive) | 112% (inactive) | 96.2% (inactive) | 90.4% (inactive) | -3.75% (inactive) | 94.1 | 90.4 | -2.27% (inactive) | -5.25% (inactive)
8 | COC(=O)c1ccc(N2C(=O)CC(N3CCN(C(=O)c4ccco4)CC3)C2=O)cc1 (stereo not given) | 86 | 89.5% (inactive) | 86% (inactive) | 85.9% (inactive) | 89.5% (inactive) | -4.23% (inactive) | 93.7 | 89.5 | -3.73% (inactive) | -2.95% (inactive)
9 | O=C1c2ccccc2C(=O)N1CNc1ccccc1 | 96.5 | 93.5% (inactive) | 96.5% (inactive) | 108% (inactive) | 101% (inactive) | -17.7% (inactive) | 118 | 101 | -5.2% (inactive) | -1.15% (inactive)
10 | CNC(=O)CSc1nnc(-c2cc(C)cc(C)c2)o1 | 94.5 | 99% (inactive) | 94.5% (inactive) | 93.4% (inactive) | 108% (inactive) | 13.4% (inactive) | 95.1 | 108 | -3.07% (inactive) | -3.06% (inactive)
11 | CCOC(=O)c1ccc(NC(=O)CSc2n[nH]c(-c3ccncc3)n2)cc1 | 87.5 | 102% (inactive) | 87.5% (inactive) | 80% (inactive) | 87.7% (inactive) | -1.68% (inactive) | 89.4 | 87.7 | -3.11% (inactive) | 1.27% (inactive)
12 | CCOC(=O)c1ccc(S(=O)(=O)NC2CCCCCCC2)n1C | 113 | 70% (inactive) | 113% (inactive) | 86.9% (inactive) | 104% (inactive) | -3.18% (inactive) | 107 | 104 | -1.49% (inactive) | 1.11% (inactive)
13 | OCc1nc(CO)n(Cc2ccccc2)n1 | 85.5 | 84% (inactive) | 85.5% (inactive) | 88.7% (inactive) | 102% (inactive) | -5.83% (inactive) | 108 | 102 | -1.05% (inactive) | -0.48% (inactive)
14 | O=S(=O)(NCCCCCNS(=O)(=O)c1ccccc1)c1ccccc1 | 92.5 | 90.5% (inactive) | 92.5% (inactive) | 112% (inactive) | 93.2% (inactive) | -13.4% (inactive) | 107 | 93.2 | -4% (inactive) | -3.39% (inactive)
15 | O=C(C1CCN(S(=O)(=O)c2cccnc2)CC1)N1CCN(c2ccc(Cl)cc2)CC1 | 84 | 81% (inactive) | 84% (inactive) | 70.2% (inactive) | 89.7% (inactive) | 18.8% (inactive) | 70.9 | 89.7 | -2.11% (inactive) | -4.44% (inactive)
16 | O=C(CN1C(=O)CCSc2ccccc21)Nc1ccccc1 | 113 | 94% (inactive) | 113% (inactive) | 111% (inactive) | 104% (inactive) | 15.9% (inactive) | 88.2 | 104 | -7.67% (inactive) | -7.78% (inactive)

Row | Structure (SMILES) | viability [1] [%] | Her2 level [2] | viability [3] | viability [4] | viability [5] | differential viability (reversal) ([6]; H69AR cells + 2 uM doxorubicin) | viability [6, 9] [%] | viability [6, 10] [%] | inhibition [7] | inhibition [8]
17 | COc1ccccc1-n1c(SCC(N)=O)nnc1-c1ccccc1 | 126 | 97% (inactive) | 126% (inactive) | 88.7% (inactive) | 87.7% (inactive) | -0.18% (inactive) | 87.8 | 87.7 | -7.11% (inactive) | 1.9% (inactive)
18 | COc1ccc(Cc2nnc(NC(=O)Cc3cccs3)s2)cc1 | 104 | 112% (inactive) | 104% (inactive) | 103% (inactive) | 106% (inactive) | 5.58% (inactive) | 101 | 106 | 0.41% (inactive) | -4.29% (inactive)
19 | CCOCCCNS(=O)(=O)c1ccc2c(c1)oc(=O)n2CC(=O)OCC | 107 | 98.5% (inactive) | 107% (inactive) | 104% (inactive) | 94.3% (inactive) | -8.29% (inactive) | 103 | 94.3 | -4.74% (inactive) | -1.27% (inactive)
20 | Cc1ccc(CCC(=O)Nc2ccc(S(N)(=O)=O)cc2)o1 | 87.5 | 116% (inactive) | 87.5% (inactive) | 98.4% (inactive) | 109% (inactive) | 7.87% (inactive) | 101 | 109 | 1.33% (inactive) | 6.23% (inactive)
21 | O=C(CCN1C(=O)C2C3C=CC(C3)C2C1=O)N1CCN(c2ccccc2Cl)CC1 (stereo not given) | 97 | 89.5% (inactive) | 97% (inactive) | 82.3% (inactive) | 96% (inactive) | 8.21% (inactive) | 87.8 | 96 | -5% (inactive) | -3.17% (inactive)
22 | CCOc1ccc(-c2noc(-c3ccncc3)n2)cc1OCC | 99 | 108% (inactive) | 99% (inactive) | 119% (inactive) | 86.7% (inactive) | -3.94% (inactive) | 90.7 | 86.7 | -6.13% (inactive) | -1.61% (inactive)
23 | NC1=NC(c2ccc(Cl)cc2)n2c(nc3ccccc32)N1 (stereo not given) | 96 | 86% (inactive) | 96% (inactive) | 84.9% (inactive) | 78.4% (inactive) | -10.8% (inactive) | 89.3 | 78.4 | -5.13% (inactive) | -0.73% (inactive)
24 | CC(C)Nc1ncnc2c1cnn2-c1ccccc1 | 95.5 | 104% (inactive) | 95.5% (inactive) | 88.3% (inactive) | 94.7% (inactive) | 4.19% (inactive) | 90.5 | 94.7 | 0% (inactive) | -8.33% (inactive)
25 | COc1cccc(-c2nc(CSCC(=O)N3CCc4ccccc43)c(C)o2)c1 | 82.5 | 162% (inactive) | 82.5% (inactive) | 82.1% (inactive) | 87.1% (inactive) | -10.1% (inactive) | 97.1 | 87.1 | 2.63% (inactive) | -8.67% (inactive)
26 | Cc1nnc(SCC(=O)Nc2cc(C(F)(F)F)ccc2N2CCOCC2)o1 | 93 | 99% (inactive) | 93% (inactive) | 93.8% (inactive) | 86.8% (inactive) | -2.25% (inactive) | 89 | 86.8 | -0.13% (inactive) | -1.83% (inactive)
27 | COc1ccc(-c2cc(C(=O)N3CCN(Cc4ccccc4)CC3)no2)cc1OC | 99 | 64.5% (inactive) | 99% (inactive) | 81.5% (inactive) | 98.5% (inactive) | 20.8% (inactive) | 77.8 | 98.5 | -5.68% (inactive) | 9% (inactive)
28 | CCOC(=O)C1CCCN(c2c(NCc3ccco3)c(=O)c2=O)C1 (stereo not given) | 94 | 108% (inactive) | 94% (inactive) | 83.3% (inactive) | 94.3% (inactive) | 11.7% (inactive) | 82.6 | 94.3 | 2% (inactive) | -6.07% (inactive)
29 | Oc1ccc2[nH]cnc2c1CN1CCCCC1 | 113 | 110% (inactive) | 113% (inactive) | 107% (inactive) | 99.7% (inactive) | 7.21% (inactive) | 92.5 | 99.7 | -5.39% (inactive) | 3.28% (inactive)
30 | O=C(COc1ccccc1)Nc1nc2ccccc2[nH]1 | 91.5 | 93% (inactive) | 91.5% (inactive) | 92.5% (inactive) | 91.5% (inactive) | 5.92% (inactive) | 85.6 | 91.5 | -1.04% (inactive) | -3.93% (inactive)
31 | CCOc1ccccc1C(=O)NC(C)c1ccc2c(c1)OCO2 (stereo not given) | 104 | 99% (inactive) | 104% (inactive) | 67.6% (inactive) | 23.5% (active) | -56.4% (inactive) | 80 | 23.5 | -6.89% (inactive) | -4.26% (inactive)
32 | COC(=O)c1c(NC(=O)CSc2nnc(-c3cccnc3)n2Cc2ccco2)sc(C)c1C | 87 | 77% (inactive) | 87% (inactive) | 71.5% (inactive) | 83.7% (inactive) | 9.16% (inactive) | 74.5 | 83.7 | -5.14% (inactive) | -6.03% (inactive)
